Measured values reported in ChEMBL document CHEMBL1157420, “2-phenyl-4-piperazinylbenzimidazoles: orally active inhibitors of the gonadotropin releasing hormone (GnRH) receptor” (Bioorg Med Chem, 2008).
Values after ≈ are worked out from the molar mass of the structure shown. Each block holds one compound with its values, some of them ahead of it.

Assays:
[1] = target: T1, Gonadotropin-releasing hormone receptor (Homo sapiens) (UniProt P30968); assay: Displacement of [125I]-(D-Trp6)LHRH from human recombinant GnRH receptor at 10 uM
T1 sequence (whole entry): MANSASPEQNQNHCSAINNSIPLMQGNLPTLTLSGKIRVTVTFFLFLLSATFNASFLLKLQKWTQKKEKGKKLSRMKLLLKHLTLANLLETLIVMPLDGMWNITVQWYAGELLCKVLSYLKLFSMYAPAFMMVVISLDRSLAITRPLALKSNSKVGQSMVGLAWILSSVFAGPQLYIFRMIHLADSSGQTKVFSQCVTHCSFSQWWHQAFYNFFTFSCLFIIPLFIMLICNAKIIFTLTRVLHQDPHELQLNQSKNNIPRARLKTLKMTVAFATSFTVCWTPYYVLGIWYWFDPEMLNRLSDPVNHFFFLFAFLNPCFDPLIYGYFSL
Procedure, shortened: (§1)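 Membranes from recombinant cells expressing human or rat GnRH receptor, made in 25 mM Tris-Cl pH 7.4 with 0.1% sodium azide and 0.1% BSA. 50 μg protein incubated with about 50,000 cpm 125I-(D-Trp6)-LHRH for 2 h at 4 °C, with increasing unlabeled competitor. Filtered on BSA-presoaked glass-fiber filters, washed twice, counted by gamma counter. Percent inhibition and IC50 derived.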

[2] = target: T2, Gonadotropin-releasing hormone receptor (Homo sapiens, UniProt P30968); assay: Displacement of [125I]-(D-Trp6)LHRH from human recombinant GnRH receptor; procedure, shortened: as §1
T2 sequence (P30968 whole entry): T1 sequence (whole entry)

[3] = target: T3, Gonadotropin-releasing hormone receptor (Rattus norvegicus, UniProt P30969); assay: Antagonist activity at […] GnRH receptor in CO2 asphyxiated rat primary pituitary cells assessed as reduction in (D-Trp6)LHRH-induced LH release; type: functional, cell-based, Pituitary gland cell
T3 sequence (P30969 whole entry): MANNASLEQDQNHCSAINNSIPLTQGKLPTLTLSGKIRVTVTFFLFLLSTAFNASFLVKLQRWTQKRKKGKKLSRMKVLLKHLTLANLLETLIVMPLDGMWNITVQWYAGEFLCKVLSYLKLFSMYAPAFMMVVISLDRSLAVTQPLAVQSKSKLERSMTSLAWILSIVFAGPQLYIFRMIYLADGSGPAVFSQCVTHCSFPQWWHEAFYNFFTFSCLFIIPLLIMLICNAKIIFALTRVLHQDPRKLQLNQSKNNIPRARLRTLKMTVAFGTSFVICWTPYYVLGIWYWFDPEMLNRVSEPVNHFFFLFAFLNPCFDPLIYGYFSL
Procedure, shortened: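 Anterior pituitaries from adult rats were minced, dissociated and plated at 30,000 cells/well in DMEM with 25 mM Hepes and 10% FBS, then cultured 72 h at 37 °C, 5% CO2. After washing, cells were treated 3 h in 0.1% BSA medium with an antagonist dose response plus an ED50 concentration of D-Trp6-LHRH. LH in medium measured by RIA; cell toxicity checked by CellTiter-Glo.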

[4] = target: 5-hydroxytryptamine receptor 1B (Homo sapiens, UniProt P28222); assay: Binding affinity to human 5HT1B receptor at 1000 nM
Sequence of 5-hydroxytryptamine receptor 1B (P28222 whole entry): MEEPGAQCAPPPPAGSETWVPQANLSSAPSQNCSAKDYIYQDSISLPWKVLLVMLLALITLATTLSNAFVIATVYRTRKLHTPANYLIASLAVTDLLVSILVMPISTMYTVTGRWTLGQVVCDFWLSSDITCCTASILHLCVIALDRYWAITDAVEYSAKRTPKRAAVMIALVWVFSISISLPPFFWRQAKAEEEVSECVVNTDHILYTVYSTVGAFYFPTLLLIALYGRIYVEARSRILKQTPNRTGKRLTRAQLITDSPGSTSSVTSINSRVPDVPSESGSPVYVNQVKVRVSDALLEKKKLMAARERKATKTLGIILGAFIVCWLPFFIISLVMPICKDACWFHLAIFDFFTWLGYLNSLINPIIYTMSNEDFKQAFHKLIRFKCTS

[5] = target: T2, Gonadotropin-releasing hormone receptor; assay: Antagonist activity at human recombinant GnRH receptor assessed as reduction in (D-Trp6)LHRH-induced myo-(1,2)-[3H]inositol production; type: functional
Procedure, shortened: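 Recombinant cells expressing human GnRH receptor, pre-labeled with myo-(1,2)-3H-inositol, incubated 1 h in medium with lithium chloride and D-Trp6-LHRH, with or without antagonist. Cells then lysed and labeled inositol phosphates separated from inositol by […] and counted. Run in triplicate, repeated in three independent experiments; IC50 derived.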

[6] = target: T4, 5-hydroxytryptamine receptor 1A (Homo sapiens, UniProt P08908); assay: Binding affinity to human 5HT1A receptor; conditions: read-out: Ki
T4 sequence (P08908 whole entry): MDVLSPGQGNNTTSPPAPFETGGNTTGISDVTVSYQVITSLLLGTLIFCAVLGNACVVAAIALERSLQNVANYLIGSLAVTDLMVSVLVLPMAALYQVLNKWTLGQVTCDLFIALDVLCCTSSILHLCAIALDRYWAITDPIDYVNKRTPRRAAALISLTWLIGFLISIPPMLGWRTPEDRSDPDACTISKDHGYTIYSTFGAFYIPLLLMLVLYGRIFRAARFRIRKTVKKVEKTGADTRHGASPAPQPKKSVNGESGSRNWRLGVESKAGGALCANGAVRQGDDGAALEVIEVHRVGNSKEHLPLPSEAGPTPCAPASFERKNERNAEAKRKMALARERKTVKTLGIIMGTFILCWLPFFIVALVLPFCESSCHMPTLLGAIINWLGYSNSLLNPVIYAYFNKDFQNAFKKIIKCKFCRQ

[7] = target: T3, Gonadotropin-releasing hormone receptor; assay: Displacement of [125I]-(D-Trp6)LHRH from rat recombinant GnRH receptor; procedure, shortened: as §1
[8] = target: 5-hydroxytryptamine receptor 1D (Homo sapiens, UniProt P28221); assay: Binding affinity to human 5HT1D receptor at 1000 nM
Sequence of 5-hydroxytryptamine receptor 1D (P28221 whole entry): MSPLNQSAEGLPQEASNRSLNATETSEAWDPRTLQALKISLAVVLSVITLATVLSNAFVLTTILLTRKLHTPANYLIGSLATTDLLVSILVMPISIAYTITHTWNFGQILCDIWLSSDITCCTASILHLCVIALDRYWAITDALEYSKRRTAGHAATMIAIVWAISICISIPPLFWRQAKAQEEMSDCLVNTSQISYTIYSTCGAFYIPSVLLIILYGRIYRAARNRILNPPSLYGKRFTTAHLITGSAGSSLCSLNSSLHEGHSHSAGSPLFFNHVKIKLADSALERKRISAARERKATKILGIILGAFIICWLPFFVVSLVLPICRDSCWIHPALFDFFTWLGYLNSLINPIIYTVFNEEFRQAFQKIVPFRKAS

[9] = AUC (0 to infinity) in rat at 1.0 mg/kg, iv; type: ADME, organism-based; design: time infinity, dose 1 mg/kg, route intravenous; conditions: plasma
[10] = Half life in rat plasma at 1.0 mg/kg, iv; type: ADME, organism-based; design: dose 1 mg/kg, route intravenous
[11] = Solubility of compound at pH 7.4; type: physicochemical; conditions: buffer
[12] = Tmax in rat at 10 mg/kg, po; type: ADME, organism-based; design: dose 10 mg/kg, route oral; conditions: in vivo
[13] = Half life in rat plasma at 10 mg/kg, po; type: ADME, organism-based; design: dose 10 mg/kg, route oral
[14] = Membrane permeability by PAMPA assay; type: ADME; conditions: read-out: permeability
[15] = AUC (0 to infinity) in rat at 10 mg/kg, po; type: ADME, organism-based; design: dose 10 mg/kg, route oral, time infinity; conditions: plasma
[16] = Volume of distribution at steady state in rat at 1.0 mg/kg, iv; type: ADME, organism-based; design: dose 1 mg/kg, route intravenous; conditions: in vivo, read-out: Vdss
[17] = Plasma clearance in rat at 1.0 mg/kg, iv; type: ADME, organism-based; design: dose 1 mg/kg, route intravenous
[18] = Cmax in rat at 10 mg/kg, po; type: ADME, organism-based; design: dose 10 mg/kg, route oral; conditions: in vivo
[19] = Metabolic stability in rat liver microsomes assessed as half life; type: ADME, Microsome
[20] = Bioavailability in rat at 10 mg/kg, po; type: ADME, organism-based; conditions: in vivo
[21] = target: T5, Alpha-1A adrenergic receptor (Homo sapiens) (UniProt P35348); assay: Binding affinity to alpha1 adrenergic receptor at 10 uM
T5 sequence (whole entry): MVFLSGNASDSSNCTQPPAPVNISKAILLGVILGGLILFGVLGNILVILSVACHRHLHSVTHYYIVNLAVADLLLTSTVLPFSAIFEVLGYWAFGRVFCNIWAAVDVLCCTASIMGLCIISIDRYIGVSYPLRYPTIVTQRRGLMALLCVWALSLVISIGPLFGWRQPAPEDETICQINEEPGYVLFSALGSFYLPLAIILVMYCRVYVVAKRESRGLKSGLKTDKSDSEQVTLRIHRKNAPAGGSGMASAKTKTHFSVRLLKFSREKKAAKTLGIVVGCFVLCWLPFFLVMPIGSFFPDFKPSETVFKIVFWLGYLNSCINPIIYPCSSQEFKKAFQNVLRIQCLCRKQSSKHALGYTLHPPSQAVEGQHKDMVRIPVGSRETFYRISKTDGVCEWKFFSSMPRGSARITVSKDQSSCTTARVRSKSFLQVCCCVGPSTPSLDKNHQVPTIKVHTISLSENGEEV

[22] = target: T6, 5-hydroxytryptamine receptor 1A (Homo sapiens) (UniProt P08908); assay: Binding affinity to 5HT1A receptor at 10 uM
T6 sequence (whole entry): T4 sequence (P08908 whole entry)

Compound: CC(C)(C)c1ccc(-c2nc3c(N4CCN(Cc5ccccc5)CC4)cccc3[nH]2)cc1
Activity [1]: 6%

Compound: S=c1[nH]c2cccc(OCCN3CCN(c4cccc5[nH]cnc45)CC3)c2[nH]1
Activity [1]: 5%

Compound: FC(F)(F)c1nc2c(N3CCN(CCOc4ccc5[nH]c(=S)[nH]c5c4)CC3)cccc2[nH]1
IC50 [2]: 4500 nM

Compound: FC(F)(F)c1nc2c(N3CCN(CCOc4cccc5[nH]c(=S)[nH]c45)CC3)cccc2[nH]1
IC50 [3]: 76000 nM
IC50 [2]: 790 nM
inhibition [4]: 67%
IC50 [5]: 4500 nM
Ki [6]: 2.8 nM
IC50 [7]: 21000 nM
inhibition [8]: 67%

Compound: CC(C)c1ccc(-c2nc3c(N4CCN(CCOc5cccc6nc(C(F)(F)F)[nH]c56)CC4)cccc3[nH]2)cc1
IC50 [2]: 120 nM
IC50 [5]: 450 nM
IC50 [7]: 990 nM

Compound: O=c1[nH]c2cccc(N3CCN(CCOc4cccc5nc(C(F)(F)F)[nH]c45)CC3)c2[nH]1
Activity [1]: 8%

Compound: Cc1ccc(-c2nc3c(N4CCN(CCOc5cccc6[nH]c(=S)[nH]c56)CC4)cccc3[nH]2)c(C)c1
IC50 [2]: 1200 nM

Compound: CC(C)(C)c1ccc(-c2nc3c(N4CCN(Cc5cccc6[nH]c(=S)[nH]c56)CC4)cccc3[nH]2)cc1
IC50 [3]: 240 nM
IC50 [2]: 6.2 nM
IC50 [5]: 14 nM
IC50 [7]: 110 nM
Activity [21]: 7%
Activity [22]: 5%

Compound: FC(F)(F)c1nc2cc(N3CCN(CCOc4cccc5[nH]c(=S)[nH]c45)CC3)ccc2[nH]1
Activity [1]: 11%

Compound: O=c1[nH]c2cccc(N3CCN(CCOc4cccc5[nH]c(=S)[nH]c45)CC3)c2[nH]c1=O
Activity [1]: 9%

Compound: O=c1[nH]c2cccc(N3CCN(CCOc4cccc5[nH]c(=S)[nH]c45)CC3)c2[nH]1
Activity [1]: 6%

Compound: CCc1ccc(-c2nc3c(N4CCN(CCOc5cccc6[nH]c(=S)[nH]c56)CC4)cccc3[nH]2)cc1
IC50 [2]: 120 nM
IC50 [5]: 640 nM
IC50 [7]: 3900 nM

The next lines start with the values.

IC50 [2]: 11000 nM
Compound: S=c1[nH]c2cccc(OCCN3CCN(c4cccc5[nH]c(-c6ccccc6)nc45)CC3)c2[nH]1

Activity [1]: 8%
Compound: Cn1c(C(F)(F)F)nc2c(N3CCN(CCOc4cccc5[nH]c(=S)[nH]c45)CC3)cccc21

Activity [1]: 7%
Compound: CC(C)(C)c1ccc(-c2nc3c(N4CCN(Cc5ccc6ccccc6c5)CC4)cccc3[nH]2)cc1

Activity [1]: 24%
Compound: O=C(COc1cccc2[nH]c(=S)[nH]c12)N1CCN(c2cccc3[nH]c(C(F)(F)F)nc23)CC1

IC50 [3]: 41 nM
AUC(0-inf) [9]: 355 ng·h/mL
IC50 [2]: 5.5 nM
half-life [10]: 3.5 h
solubility [11]: 25 µg/mL (≈ 54.5 µM)
IC50 [5]: 9.4 nM
Tmax [12]: 1.8 h
half-life [13]: 5.8 h
Papp [14]: 0.6 ×10⁻⁶ cm/s
AUC(0-inf) [15]: 200 ng·h/mL
IC50 [7]: 32 nM
Vd [16]: 3.1 L/kg
clearance [17]: 47 mL/min/kg
Cmax [18]: 19 ng/mL
half-life [19]: 0.5 h
bioavailability [20]: 5%
Compound: CC(C)(C)c1ccc(-c2nc3c(N4CCN(Cc5c[nH]c(=O)[nH]c5=O)CC4)cccc3[nH]2)cc1

Activity [1]: 42%
Compound: FC(F)(F)c1nc2cccc(OCCN3CCN(c4cccc5[nH]c(=S)[nH]c45)CC3)c2[nH]1
